Consider two compounds from ChEMBL document CHEMBL1121559, “Fluorinated analogues of 1-(2-chloroethyl)-3-cyclohexyl-1-nitrosourea: an attempt to control metabolism” (1980).

SMILES strings stand for the structures. Several values for one entry are separate records, joined by “and”; a condition that tells them apart may be missing. Identical values can stand only once.

Experiment [1] has as its system Mus musculus. Put plainly: Activity against TLX-5 lymphoma in mice Percent increase in survival time at 80 mg/kg,. Type of experiment: functional.
In experiment [2] the test system is Mus musculus. Put plainly: Median day of death was measured in mice intracerebrally implanted leukemia L1210 at 30 mg/kg administered intraperitoneally on day 1. As to conditions: route intraperitoneal. It is filed as functional. The method, boiled down: (§1)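 Mice implanted intracerebrally with an inoculum of 10⁵ L1210 leukemia cells. Compound given intraperitoneally on day 1 only. Read-outs were median day of death, % increase in life span calculated for animals dying, and 45-day survivors over total mice. Tests were run by an external cancer screening group.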

Experiment [3] relates to Mus musculus. Put plainly: Median day of death was measured in mice intracerebrally implanted leukemia L1210 at 60 mg/kg administered intraperitoneally on day 1. Type of experiment: functional. The note with it: route intraperitoneal. The method, boiled down:
as §1

For experiment [4], the system named is Mus musculus. Put plainly: Activity against TLX-5 lymphoma in mice Percent increase in survival time at 10 mg/kg,. It is filed as functional.
For experiment [5], the system named is Mus musculus. Put plainly: survivors / total number of mice intracerebrally implanted leukemia L1210 at 50 mg/kg administered intraperitoneally on day 1 only. 4-5 day; 8/9. It is filed as functional. As to conditions: route intraperitoneal. The method, boiled down:
as §1

Experiment [6] relates to Mus musculus. The experiment in a line: Percent increase in life span was measured in mice intracerebrally implanted leukemia L1210 at 40 mg/kg administered intraperitoneally on day 1 only. Type of experiment: functional. As to conditions: L1210, ip, 24 h, route intraperitoneal. In outline:
as §1

Experiment [7] relates to Mus musculus. Put plainly: Median day of death was measured in mice intracerebrally implanted leukemia L1210 at 80 mg/kg administered intraperitoneally on day 1. Type of experiment: functional. The note with it: route intraperitoneal. The method, boiled down:
as §1

For experiment [8], the system named is Mus musculus. The experiment in a line: survivors / total number of mice intracerebrally implanted leukemia L1210 at 40 mg/kg administered intraperitoneally on day 1 only. 4-5 day; 8/9. As to conditions: route intraperitoneal. It is filed as functional. The method, boiled down: as §1
Experiment [9] relates to Mus musculus. Put plainly: survivors / total number of mice intracerebrally implanted leukemia L1210 at 40 mg/kg administered intraperitoneally on day 1 only. 4-5 day; 10/10. It is filed as functional. The note with it: route intraperitoneal. In outline: as §1
The subject of experiment [10] is Mus musculus. Put plainly: Percent increase in life span was measured in mice intracerebrally implanted leukemia L1210 at 60 mg/kg administered intraperitoneally on day 1 only. It is filed as functional. As to conditions: route intraperitoneal. The method, boiled down:
as §1

The test system of experiment [11] is Mus musculus. Put plainly: survivors / total number of mice intracerebrally implanted leukemia L1210 at 30 mg/kg administered intraperitoneally on day 1 only. 4-5 day; 1/9. It is filed as functional. The note with it: route intraperitoneal. The method, boiled down: as §1
Experiment [12] concerns Mus musculus. The experiment in a line: survivors / total number of mice intracerebrally implanted leukemia L1210 at 50 mg/kg administered intraperitoneally on day 1 only. 4-5 day; 8/10. Type of experiment: functional. As to conditions: route intraperitoneal. The method, boiled down: as §1
The subject of experiment [13] is Mus musculus. Put plainly: survivors / total number of mice intracerebrally implanted leukemia L1210 at 60 mg/kg administered intraperitoneally on day 1 only. 4-5 day; 8/10. Type of experiment: functional. The note with it: route intraperitoneal. In outline:
as §1

In experiment [14] the test system is Mus musculus. Put plainly: Activity against TLX-5 lymphoma in mice Percent increase in survival time at 100 mg/kg,. It is filed as functional.
Experiment [15] has as its system Mus musculus. Put plainly: Activity against TLX-5 lymphoma in mice Percent increase in survival time at 20 mg/kg,. It is filed as functional.
In experiment [16] the test system is Mus musculus. The experiment in a line: (§2) Percent increase in life span was measured in mice intracerebrally implanted leukemia L1210 at 80 mg/kg administered intraperitoneally on day 1 only. Type of experiment: functional. The note with it: L1210, ip, 24 h, route intraperitoneal. In outline: as §1
Experiment [17] relates to Mus musculus. Put plainly: Activity against TLX-5 lymphoma in mice Percent increase in survival time at 5 mg/kg,. Type of experiment: functional.
The test system of experiment [18] is Mus musculus. Put plainly: survivors / total number of mice intracerebrally implanted leukemia L1210 at 80 mg/kg administered intraperitoneally on day 1 only. 4-5 day; 3/8. It is filed as functional. The note with it: route intraperitoneal. In outline:
as §1

Experiment [19] relates to Mus musculus. Described as §2. Type of experiment: functional. As to conditions: L1210, ip, 24 h, route intraperitoneal. In outline:
as §1
The source holds these as a separate data set.

In experiment [20] the test system is Mus musculus. Put plainly: Activity against TLX-5 lymphoma in mice Percent increase in survival time at 40 mg/kg,. It is filed as functional.
In experiment [21] the test system is Mus musculus. Put plainly: survivors / total number of mice intracerebrally implanted leukemia L1210 at 30 mg/kg administered intraperitoneally on day 1 only. 4-5 day; 8/10. Type of experiment: functional. As to conditions: route intraperitoneal. In outline:
as §1

Experiment [22] has as its system Mus musculus. Put plainly: Percent increase in life span was measured in mice intracerebrally implanted leukemia L1210 at 50 mg/kg administered intraperitoneally on day 1 only. The note with it: L1210, ip, 24 h, route intraperitoneal. Type of experiment: functional. The method, boiled down: as §1
Experiment [23] deals with Mus musculus. Put plainly: survivors / total number of mice intracerebrally implanted leukemia L1210 at 60 mg/kg administered intraperitoneally on day 1 only. 4-5 day; 9/10. It is filed as functional. As to conditions: route intraperitoneal. The method, boiled down:
as §1

Experiment [24] deals with Mus musculus. Put plainly: Median day of death was measured in mice intracerebrally implanted leukemia L1210 at 40 mg/kg administered intraperitoneally on day 1. The note with it: route intraperitoneal. Type of experiment: functional. The method, boiled down:
as §1

Experiment [25] has as its system Mus musculus. Put plainly: Median day of death was measured in mice intracerebrally implanted leukemia L1210 at 15 mg/kg administered intraperitoneally on day 1. Type of experiment: functional. The note with it: route intraperitoneal. In outline:
as §1

The subject of experiment [26] is Mus musculus. The experiment in a line: Median day of death was measured in mice intracerebrally implanted leukemia L1210 at 10 mg/kg administered intraperitoneally on day 1. Type of experiment: functional. As to conditions: route intraperitoneal. In outline:
as §1

Experiment [27] relates to Mus musculus. The experiment in a line: Median day of death was measured in mice intracerebrally implanted leukemia L1210 at 35 mg/kg administered intraperitoneally on day 1. It is filed as functional. The note with it: route intraperitoneal. In outline: as §1
For experiment [28], the system named is Mus musculus. The experiment in a line: Percent increase in life span was measured in mice intracerebrally implanted leukemia L1210 at 15 mg/kg administered intraperitoneally on day 1 only. It is filed as functional. The note with it: L1210, ip, 24 h, route intraperitoneal. The method, boiled down: as §1
The test system of experiment [29] is Mus musculus. The experiment in a line: Percent increase in life span was measured in mice intracerebrally implanted leukemia L1210 at 35 mg/kg administered intraperitoneally on day 1 only. It is filed as functional. The note with it: L1210, ip, 24 h, route intraperitoneal. The method, boiled down: as §1
Experiment [30] has as its system Mus musculus. Put plainly: Percent increase in life span was measured in mice intracerebrally implanted leukemia L1210 at 140-30 mg/kg administered intraperitoneally on day 1 only; Toxic. It is filed as functional, organism-based. The method, boiled down:
as §1

In experiment [31] the test system is Mus musculus. The experiment in a line: Percent increase in life span was measured in mice intracerebrally implanted leukemia L1210 at 25 mg/kg administered intraperitoneally on day 1 only. It is filed as functional. The note with it: L1210, ip, 24 h, route intraperitoneal. The method, boiled down: as §1
In experiment [32] the test system is Mus musculus. Put plainly: Percent increase in life span was measured in mice intracerebrally implanted leukemia L1210 at 30 mg/kg administered intraperitoneally on day 1 only. It is filed as functional. The note with it: L1210, ip, 24 h, route intraperitoneal. The method, boiled down: as §1
The test system of experiment [33] is Mus musculus. Put plainly: Percent increase in life span was measured in mice intracerebrally implanted leukemia L1210 at 10 mg/kg administered intraperitoneally on day 1 only. Type of experiment: functional. The note with it: L1210, ip, 24 h, route intraperitoneal. In outline:
as §1

Experiment [34] has as its system Mus musculus. Put plainly: Median day of death was measured in mice intracerebrally implanted leukemia L1210 at 25 mg/kg administered intraperitoneally on day 1. Type of experiment: functional. As to conditions: route intraperitoneal. In outline: as §1

Take `O=NN(CCCl)C(=O)NC1CCCCC1` [LOMUSTINE]: the Increase in the experiment with Mus musculus [1] is -25.6%; in the experiment with Mus musculus [4] it was 53.1%; in the experiment with Mus musculus [14] it was -36.2%; in the experiment with Mus musculus [15], 95.9%; in the experiment on Mus musculus [17], 21.2%; in the experiment with Mus musculus [20], 189.3%. The “Median day of death” value was 37.5 and 15 with Mus musculus [2] (30 mg/kg); 26.5 and 20 in the experiment with Mus musculus [3]; 16.5 and 10 with Mus musculus [7]; 25 with Mus musculus [24]. Besides, the No. of survivors in the experiment on Mus musculus [5] is recorded as 8; with Mus musculus [8], 8; with Mus musculus [9], 10; in the experiment with Mus musculus [11], 1; in the experiment on Mus musculus [12], 8; with Mus musculus [13], 8. For the same compound, the results for the No. of survivors in the experiment with Mus musculus [18], in the experiment with Mus musculus [21] and in the experiment with Mus musculus [23] were 3, 8 and 9, respectively. Besides, the ILS at 40 mg/kg in the experiment on Mus musculus [6] was determined as 257%. In addition, the ILS in the experiment with Mus musculus [10] was 278% and 185%. The values for the ILS at 80 mg/kg in the experiment with Mus musculus [16] and with Mus musculus [19] were 42% and 135%, respectively. Also, the ILS at 50 mg/kg in the experiment on Mus musculus [22] turned out to be 350%.
With `O=NN(CCCl)C(=O)NC1C(F)(F)C(F)(F)C(F)(F)C(F)(F)C1(F)F`, the Increase in the experiment on Mus musculus [1] is -38.3%; in the experiment with Mus musculus [4], 6.3%; with Mus musculus [14] it was -57.5%; in the experiment with Mus musculus [15], -2.2%; with Mus musculus [17], 4.2%; with Mus musculus [20], 11.6%. The “Median day of death” value in the experiment on Mus musculus [25] came out at 8; in the experiment with Mus musculus [2], 8; in the experiment with Mus musculus [26] it was 8; with Mus musculus [27], 7; in the experiment with Mus musculus [34], 8. For the same compound, in the experiment with Mus musculus [28], the ILS at 15 mg/kg turned out to be 0%. Further, in the experiment on Mus musculus [29], the ILS at 35 mg/kg was -13%. In addition, in the experiment on Mus musculus [30], the ILS entry was “Toxic”. The ILS at 25 mg/kg in the experiment on Mus musculus [31] turned out to be 0%. Also, the ILS at 30 mg/kg with Mus musculus [32] amounted to 0%. Besides, the ILS at 10 mg/kg with Mus musculus [33] amounted to 0%.
